Assays:
Assay type in all cases: functional
[1] = system: DU-145; assay: Antiproliferative activity against human DU145 cells assessed as reduction in cell growth incubated for 96 hrs by propidium iodide based 2D monolayer assay; settings: DU-145, 96 h
Summary of the method: (§1)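 After 24 h recovery, compound in medium or medium alone (control wells) was added at 10 half-log concentrations from 0.0032 to 100 µM, in triplicate, with at most 0.3% DMSO. After 96 h, wells were PBS-washed, stained with 7 µg/ml PI and 0.1% Triton X-100, and fluorescence read at 530/620 nm. IC50 came from a 4-parameter fit, geometric mean.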

[2] = system: LNCaP; assay: Antiproliferative activity against human LNCAP cells assessed as reduction in cell growth incubated for 96 hrs by propidium iodide based 2D monolayer assay; summary of the method: as §1
[3] = system: VCaP; assay: Antiproliferative activity against human VCaP cells assessed as reduction in cell growth incubated for 96 hrs by propidium iodide based 2D monolayer assay
Summary of the method: (§2)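 VCaP cells in RPMI 1640 with 10% FCS at 37 °C, 5% CO2, seeded 4,000–20,000 cells/well and left 24 h before dosing. Compounds from DMSO stocks were diluted in half-log steps in medium, 10 concentrations 0.0032–100 μM, triplicate wells, max 0.3% DMSO. After 96 h, cells were washed, stained with 7 μg/ml propidium iodide plus 0.1% Triton X-100 for 1–2 h at room temperature, and fluorescence read at ex 530/em 620 nm.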

[4] = system: VCaP; assay: Antiproliferative activity against human VCaP cells assessed as T/C value at 1 x 10^-2 uM incubated for 96 hrs by propidium iodide based 2D monolayer assay
Summary of the method: as §1, with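 “Cells were kept in RPMI 1640 with 25 mM HEPES, 10% FCS and gentamicin at 37 °C under 5% CO2, and plated at 4,000-20,000 cells/well. After 24” for “After 24”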

[5] = system: VCaP; assay: Antiproliferative activity against human VCaP cells assessed as T/C value at 3.2 x 10^-2 uM incubated for 96 hrs by propidium iodide based 2D monolayer assay; summary of the method: as §2
[6] = system: VCaP; assay: Antiproliferative activity against human VCaP cells assessed as T/C value at 1 x 10^-1 uM incubated for 96 hrs by propidium iodide based 2D monolayer assay
Summary of the method: as §1, with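 “Cells were kept in RPMI 1640 with 25 mM HEPES, 10% FCS and gentamicin at 37 °C under 5% CO2, and plated at 4,000-20,000 cells/well. After 24” for “After 24”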

[7] = system: VCaP; assay: Antiproliferative activity against human VCaP cells assessed as T/C value at 3.2 x 10^-1 uM incubated for 96 hrs by propidium iodide based 2D monolayer assay; summary of the method: as §2
[8] = system: VCaP; assay: Antiproliferative activity against human VCaP cells assessed as T/C value at 1 uM incubated for 96 hrs by propidium iodide based 2D monolayer assay
Summary of the method: as §1, with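 “Cells were kept in RPMI 1640 with 25 mM HEPES, 10% FCS and gentamicin at 37 °C under 5% CO2, and plated at 4,000-20,000 cells/well. After 24” for “After 24”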

[9] = system: VCaP; assay: Antiproliferative activity against human VCaP cells assessed as T/C value at 3.2 uM incubated for 96 hrs by propidium iodide based 2D monolayer assay
Summary of the method: as §1, with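 “Cells were kept in RPMI 1640 with 25 mM HEPES, 10% FCS and gentamicin at 37 °C under 5% CO2, and plated at 4,000-20,000 cells/well. After 24” for “After 24”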

[10] = system: VCaP; assay: Antiproliferative activity against human VCaP cells assessed as T/C value at 1 x 10^2 uM incubated for 96 hrs by propidium iodide based 2D monolayer assay
Summary of the method: as §1, with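 “Cells were kept in RPMI 1640 with 25 mM HEPES, 10% FCS and gentamicin at 37 °C under 5% CO2, and plated at 4,000-20,000 cells/well. After 24” for “After 24”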

[11] = system: LNCaP; assay: Antiproliferative activity against human LNCAP cells assessed as T/C value at 1 x 10^-2 uM incubated for 96 hrs by propidium iodide based 2D monolayer assay
Summary of the method: as §1, with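 “Cells were kept in RPMI 1640 with 25 mM HEPES, 10% FCS and gentamicin at 37 °C under 5% CO2, and plated at 4,000-20,000 cells/well. After 24” for “After 24”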

[12] = system: LNCaP; assay: Antiproliferative activity against human LNCAP cells assessed as T/C value at 3.2 x 10^-2 uM incubated for 96 hrs by propidium iodide based 2D monolayer assay
Summary of the method: as §1, with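 “Cells were kept in RPMI 1640 with 25 mM HEPES, 10% FCS and gentamicin at 37 °C under 5% CO2, and plated at 4,000-20,000 cells/well. After 24” for “After 24”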

[13] = system: LNCaP; assay: Antiproliferative activity against human LNCAP cells assessed as T/C value at 3.2 x 10^-1 uM incubated for 96 hrs by propidium iodide based 2D monolayer assay
Summary of the method: as §1, with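 “Cells were kept in RPMI 1640 with 25 mM HEPES, 10% FCS and gentamicin at 37 °C under 5% CO2, and plated at 4,000-20,000 cells/well. After 24” for “After 24”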

[14] = system: LNCaP; assay: Antiproliferative activity against human LNCAP cells assessed as T/C value at 1 uM incubated for 96 hrs by propidium iodide based 2D monolayer assay
Summary of the method: as §1, with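 “Cells were kept in RPMI 1640 with 25 mM HEPES, 10% FCS and gentamicin at 37 °C under 5% CO2, and plated at 4,000-20,000 cells/well. After 24” for “After 24”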

[15] = system: LNCaP; assay: Antiproliferative activity against human LNCAP cells assessed as T/C value at 3.2 uM incubated for 96 hrs by propidium iodide based 2D monolayer assay
Summary of the method: as §1, with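 “Cells were kept in RPMI 1640 with 25 mM HEPES, 10% FCS and gentamicin at 37 °C under 5% CO2, and plated at 4,000-20,000 cells/well. After 24” for “After 24”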

[16] = system: LNCaP; assay: Antiproliferative activity against human LNCAP cells assessed as T/C value at 1 x 10^1 uM incubated for 96 hrs by propidium iodide based 2D monolayer assay
Summary of the method: as §1, with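 “Cells were kept in RPMI 1640 with 25 mM HEPES, 10% FCS and gentamicin at 37 °C under 5% CO2, and plated at 4,000-20,000 cells/well. After 24” for “After 24”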

[17] = system: CWR22R; assay: Antiproliferative activity against human 22Rv1 cells assessed as T/C value at 3.2 x 10^-3 uM incubated for 96 hrs by propidium iodide based 2D monolayer assay
Summary of the method: as §1, with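 “Cells were kept in RPMI 1640 with 25 mM HEPES, 10% FCS and gentamicin at 37 °C under 5% CO2, and plated at 4,000-20,000 cells/well. After 24” for “After 24”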

[18] = system: CWR22R; assay: Antiproliferative activity against human 22Rv1 cells assessed as T/C value at 1 x 10^-2 uM incubated for 96 hrs by propidium iodide based 2D monolayer assay
Summary of the method: as §1, with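 “Cells were kept in RPMI 1640 with 25 mM HEPES, 10% FCS and gentamicin at 37 °C under 5% CO2, and plated at 4,000-20,000 cells/well. After 24” for “After 24”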

[19] = system: CWR22R; assay: Antiproliferative activity against human 22Rv1 cells assessed as T/C value at 1 x 10^-1 uM incubated for 96 hrs by propidium iodide based 2D monolayer assay
Summary of the method: as §1, with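 “Cells were kept in RPMI 1640 with 25 mM HEPES, 10% FCS and gentamicin at 37 °C under 5% CO2, and plated at 4,000-20,000 cells/well. After 24” for “After 24”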

[20] = system: CWR22R; assay: Antiproliferative activity against human 22Rv1 cells assessed as T/C value at 3.2 x 10^-1 uM incubated for 96 hrs by propidium iodide based 2D monolayer assay
Summary of the method: as §1, with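 “Cells were kept in RPMI 1640 with 25 mM HEPES, 10% FCS and gentamicin at 37 °C under 5% CO2, and plated at 4,000-20,000 cells/well. After 24” for “After 24”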

[21] = system: CWR22R; assay: Antiproliferative activity against human 22Rv1 cells assessed as T/C value at 1 uM incubated for 96 hrs by propidium iodide based 2D monolayer assay
Summary of the method: as §1, with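 “Cells were kept in RPMI 1640 with 25 mM HEPES, 10% FCS and gentamicin at 37 °C under 5% CO2, and plated at 4,000-20,000 cells/well. After 24” for “After 24”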

[22] = system: CWR22R; assay: Antiproliferative activity against human 22Rv1 cells assessed as T/C value at 3.2 uM incubated for 96 hrs by propidium iodide based 2D monolayer assay
Summary of the method: as §1, with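 “Cells were kept in RPMI 1640 with 25 mM HEPES, 10% FCS and gentamicin at 37 °C under 5% CO2, and plated at 4,000-20,000 cells/well. After 24” for “After 24”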

[23] = system: CWR22R; assay: Antiproliferative activity against human 22Rv1 cells assessed as T/C value at 1 x 10^1 uM incubated for 96 hrs by propidium iodide based 2D monolayer assay
Summary of the method: as §1, with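 “Cells were kept in RPMI 1640 with 25 mM HEPES, 10% FCS and gentamicin at 37 °C under 5% CO2, and plated at 4,000-20,000 cells/well. After 24” for “After 24”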

[24] = system: CWR22R; assay: Antiproliferative activity against human 22Rv1 cells assessed as T/C value at 1 x 10^2 uM incubated for 96 hrs by propidium iodide based 2D monolayer assay
Summary of the method: as §1, with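 “Cells were kept in RPMI 1640 with 25 mM HEPES, 10% FCS and gentamicin at 37 °C under 5% CO2, and plated at 4,000-20,000 cells/well. After 24” for “After 24”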

[25] = system: DU-145; assay: Antiproliferative activity against human DU145 cells assessed as T/C value at 3.2 x 10^-3 uM incubated for 96 hrs by propidium iodide based 2D monolayer assay; summary of the method: as §1
[26] = system: DU-145; assay: Antiproliferative activity against human DU145 cells assessed as T/C value at 3.2 x 10^-2 uM incubated for 96 hrs by propidium iodide based 2D monolayer assay; summary of the method: as §1
[27] = system: DU-145; assay: Antiproliferative activity against human DU145 cells assessed as T/C value at 1 x 10^-1 uM incubated for 96 hrs by propidium iodide based 2D monolayer assay; summary of the method: as §1
[28] = system: DU-145; assay: Antiproliferative activity against human DU145 cells assessed as T/C value at 3.2 x 10^-1 uM incubated for 96 hrs by propidium iodide based 2D monolayer assay; summary of the method: as §1
[29] = system: DU-145; assay: Antiproliferative activity against human DU145 cells assessed as T/C value at 1 uM incubated for 96 hrs by propidium iodide based 2D monolayer assay; summary of the method: as §1
[30] = system: DU-145; assay: Antiproliferative activity against human DU145 cells assessed as T/C value at 3.2 uM incubated for 96 hrs by propidium iodide based 2D monolayer assay
Summary of the method: as §1, with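 “Cells were kept in RPMI 1640 with 25 mM HEPES, 10% FCS and gentamicin at 37 °C under 5% CO2, and plated at 4,000-20,000 cells/well. After 24” for “After 24”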

[31] = system: DU-145; assay: Antiproliferative activity against human DU145 cells assessed as T/C value at 1 x 10^1 uM incubated for 96 hrs by propidium iodide based 2D monolayer assay; summary of the method: as §1
[32] = system: DU-145; assay: Antiproliferative activity against human DU145 cells assessed as T/C value at 1 x 10^2 uM incubated for 96 hrs by propidium iodide based 2D monolayer assay
Summary of the method: as §1, with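 “Cells were kept in RPMI 1640 with 25 mM HEPES, 10% FCS and gentamicin at 37 °C under 5% CO2, and plated at 4,000-20,000 cells/well. After 24” for “After 24”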

SMILES	IC50 [1] [µM]	IC70 [1] [µM]	IC50 [2] [nM]	IC70 [2] [µM]	IC50 [3] [nM]	IC70 [3] [µM]	T/C [4] [%]	T/C [5] [%]	T/C [6] [%]	T/C [7] [%]	T/C [8] [%]	T/C [9] [%]	T/C [10] [%]	T/C [11] [%]	T/C [12] [%]	T/C [13] [%]	T/C [14] [%]	T/C [15] [%]	T/C [16] [%]	T/C [17] [%]	further results
CC(O)(COc1cc(C(F)(F)F)cc(C(F)(F)F)c1)C(=O)Nc1cccc(S(F)(F)(F)(F)F)c1 (racemic)	9.3	9.59	2800	3	2800	3.24	87	87	78	91	94	33	7	96	74	67	101	17	2	104	T/C [18]: 105%; T/C [19]: 106%; T/C [20]: 105%; T/C [21]: 102%; T/C [22]: 102%; T/C [23]: 13%; T/C [24]: 2%; T/C [25]: 107%; T/C [26]: 114%; T/C [27]: 114%; T/C [28]: 116%; T/C [29]: 123%; T/C [30]: 115%; T/C [31]: 12%; T/C [32]: 0%
CC(O)(COc1cc(C(F)(F)F)cc(C(F)(F)F)c1)C(=O)Nc1ccc(S(F)(F)(F)(F)F)cc1 (racemic)	8.6	9.21	2300	2.97	2600	4.53	95	95	99	87	88	37	5	88	100	93	90	26	6	106	T/C [18]: 99%; T/C [19]: 104%; T/C [20]: 109%; T/C [21]: 108%; T/C [22]: 103%; T/C [23]: 16%; T/C [24]: 4%; T/C [25]: 102%; T/C [26]: 105%; T/C [27]: 109%; T/C [28]: 113%; T/C [29]: 118%; T/C [30]: 117%; T/C [31]: 15%; T/C [32]: 1%

Source: ChEMBL document CHEMBL4364301 (Eur J Med Chem, 2019)
